These results are taken from article PMC9447421 (FASEB BioAdvances, 2022).

Assay [1] has as its system hT2R4. The following applies: human T2R4; cited from earlier work.
The target of the next assay is T1, A. mexicanus T2R4 (Astyanax mexicanus, UniProt A0A3B1ICP8).
T1 sequence (A0A3B1ICP8 2-338): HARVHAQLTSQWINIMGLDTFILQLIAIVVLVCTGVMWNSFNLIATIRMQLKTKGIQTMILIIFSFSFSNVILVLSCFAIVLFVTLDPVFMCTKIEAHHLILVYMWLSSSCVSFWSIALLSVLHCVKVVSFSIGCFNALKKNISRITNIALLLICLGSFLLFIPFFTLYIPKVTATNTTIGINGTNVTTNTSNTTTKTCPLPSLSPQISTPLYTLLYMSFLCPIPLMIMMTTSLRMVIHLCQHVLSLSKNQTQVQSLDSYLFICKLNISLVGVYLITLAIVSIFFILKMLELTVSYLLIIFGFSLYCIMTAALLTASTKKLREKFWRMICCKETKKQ
In words: Calcium mobilization assay, HEK293T cells stably expressing T2R4. It counts as cell-based. A general note: A change in cytosolic calcium serves as a functional read-out for many receptors and channels.

The test system of assay [2] is canonical Gβγ‐PLC signaling pathway activated by T2Rs (T2R1). It counts as cell-based, Astyanax mexicanus. The following applies: T2R1 cells; blocker 10 μM, 30 min pretreatment; brine shrimp 5 mg/ml. The method in brief:
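HEK293T cells stably expressing FLAG-tagged fish T2R1, selected in hygromycin (200 μg/ml). Brine shrimp (300 mg ground food per 10 ml) and blockers prepared in assay buffer (1X HBSS, 20 mM HEPES). Cells loaded with Fluo-4 NW, 35 min at 37°C then 35 min at room temperature. Compounds added robotically on a FlexStation 3. Signal baseline-subtracted against parental HEK293T cells and reported as ΔRFU.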

The subject of a further assay is hT2R1. The settings on record: human T2R1; cited from earlier work.
For assay [3], the system named is hT2R4. The settings on record: human T2R4; cited from earlier work. The source holds these as a separate data set.

Counter-ions that a name gives are not always drawn.

On to `COc1ccc2c(c1)[C@]13CCCC[C@@H]1[C@H](C2)N(C)CC3` [DXM, dextromethorphan], for which, in the assay with hT2R4 [1], the “Activation of hT2R4” value was “does not activate”. Besides, at A. mexicanus T2R4, the EC50 (usually the midpoint of the concentration-response curve) amounted to 1430 µM.
Regarding `COc1ccc2c(c1)CC[C@@H]1[C@@H]2CC[C@]2(C)[C@@H](NCCCCCCN3C(=O)C=CC3=O)CC[C@@H]12` [U73122], the “Effect of pretreatment on brine shrimp-induced calcium mobilization” value in assay [2] is “significant decrease in calcium mobilization”.
Take `COc1ccc2c(c1)CC[C@@H]1[C@@H]2CC[C@]2(C)[C@@H](NCCCCCCN3C(=O)CCC3=O)CC[C@@H]12` [U73343]: in assay [2], the “Effect of pretreatment on brine shrimp-induced calcium mobilization” value was “no significant differences”.
For the molecule `O=C1OC2(c3ccccc31)c1ccc(O)c(O)c1Oc1c2ccc(O)c1O` [gallein, Gallein], the “Effect of pretreatment on brine shrimp-induced calcium mobilization” value in assay [2] was “significant decrease in calcium mobilization”.
In the case of `C=C[C@H]1C[N@@]2CC[C@H]1C[C@H]2[C@H](O)c1ccnc2ccc(OC)cc12` [quinine, quinine hydrochloride], in the assay on hT2R1, the “Activation of hT2R1” value was “does not activate”. In addition, in the assay on hT2R4 [3], the “Effect on hT2R4 expression (pharmacological chaperone)” value is on record as “acts intracellularly to enhance hT2R4 expression”.
